Published values pooled from the literature.
Each line is one published result; the experiments were not run side by side.
Target: Calcium/calmodulin-dependent protein kinase type II subunit beta (CAMK2B, Homo sapiens, UniProt Q13554)

CN(C)c1ncc(F)c(-c2cnn3ncccc23)n1 — remaining binding (binding; 1 µM): 65%
O=C(c1ccc(Nc2ncc(Cl)c(-c3ccc(Cl)s3)n2)cc1)N1CCC(N2CCCC2)CC1 — remaining binding (binding; competition with immobilised ligand; 1 µM): 87%
C[C@@H](c1cccc(C#N)c1)n1cc(Cl)cc(C(N)=O)c1=N — remaining binding (cell-free assay; competition with immobilised ligand; 1 µM): 100%
O=C(NCC1CCOCC1)c1n[nH]cc1NC(=O)c1c(F)cccc1F — remaining binding (binding; competition with immobilised ligand; 1 µM): 75%
c1ccc(N2CCN(Cc3nc4ccccc4[nH]3)CC2)nc1 — remaining binding (cell-free assay; competition with immobilised ligand; 1 µM): 100%
N[C@H]1CCN(c2nccc(-c3cnn4ncccc34)n2)C1 — remaining binding (binding; 1 µM): 100%
CNC(=O)[C@@H]1CC[C@@H](n2c(-c3ccc4cnccc4c3)nc3ccc(C(=O)NCc4cccc(C(N)=O)c4)cc32)C1 — remaining binding (binding; competition with immobilised ligand; 1 µM): 100%
FC(F)(F)Oc1cccc(-c2cnc3ccc(-c4ccncc4)nn23)c1 — remaining binding (cell-free assay; competition with immobilised ligand; 5 µM): 47%
c1cnn2ncc(-c3ccnc(N4CCC45COC5)n3)c2c1 — remaining binding (binding; 1 µM): 66%
FC(F)(F)c1ccc2c(c1)nc(-c1cccnc1)n2C1CC1 — remaining binding (cell-free assay; competition with immobilised ligand; 1 µM): 100%
C[C@@H]1CCN(c2nccc(-c3cnn4ncccc34)n2)C1 — remaining binding (binding; 1 µM): 78%
CS(=O)(=O)NCC[C@H](NC(=O)c1cncc2c1cnn2-c1ccc(F)cc1)c1ccnc(S(C)(=O)=O)c1 — remaining binding (cell-free assay; competition with immobilised ligand; 1 µM): 100%
c1cncc(-c2cccc(Nc3nccc(NC4CCCCC4)n3)c2)c1 — remaining binding (binding; competition with immobilised ligand; 10 µM): 94%
O=C(c1ccc(Nc2nccc(-c3cc4ccccc4s3)n2)cc1)N1CCC(N2CCCC2)CC1 — remaining binding (binding; competition with immobilised ligand; 1 µM): 100%
F[C@@H]1CCN(c2nccc(-c3cnn4ncccc34)n2)C1 — remaining binding (binding; 1 µM): 100%
COc1cnc(Nc2cccc(S(N)(=O)=O)c2)nc1N1CCN(c2ccccc2)CC1 — remaining binding (binding; competition with immobilised ligand; 1 µM): 83%
C[C@@H](c1ccc(-n2cnc3c(N)ncnc32)cc1)N1CCc2nn(C)c(Cc3ccccc3)c2C1=O — remaining binding (binding; competition with immobilised ligand; 0.1 µM): 98%
Cn1nc(C(=O)NCc2ccc(C(=O)O)cc2)cc1-c1ccc2[nH]ccc2c1 — remaining binding (cell-free assay; competition with immobilised ligand; 0.1 µM): 91%
CC1CCCN1c1nccc(-c2cnn3ncccc23)n1 (stereo not drawn) — remaining binding (binding; 1 µM): 98%
Cc1cc(NC(=O)c2cccc(S(F)(F)(F)(F)F)c2)cc(-n2ccn3nc(-c4cccnc4)cc23)c1 — remaining binding (cell-free assay; competition with immobilised ligand; 1 µM): 100%
O=C(NCCCN1CCOCC1)c1ccc(Nc2nccc(-c3cc4ccccc4s3)n2)cc1 — remaining binding (binding; competition with immobilised ligand; 1 µM): 83%
